In ChEMBL document CHEMBL1121923, “N2- and C-7 substituted actinomycin D analogues: synthesis, DNA-binding affinity, and biochemical and biological properties. Structure-activity relationship” (J Med Chem, 1981):
≈ marks a conversion by molar mass, not a printed value.

Columns and labels:
CCRF-CEM = assay: In vitro antitumor activity against human lymphoblastic leukemia cells.; format: functional; conditions: read-out: ID50 (the source's name)
In short: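 Human lymphoblastic leukemia CCRF-CEM cells grown in suspension culture; growth inhibition in vitro; ID50 (ng/mL) reported as the 50% inhibitory dose.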

P388 [1] = assay: Optimal dose for antitumor activity was measured in P388 cells of CDF1 male mice in vivo; Highest dose tested; format: functional, Mus musculus
In short: (§1)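 CDF1 male mice, groups of seven, given 10^6 P388 cells ip on day 0; drug ip in 5% DMSO–saline on days 1, 5 and 9; controls received vehicle; range of doses tested, optimal nontoxic dose listed; median survival time; %ILS = (treated − control)/control × 100; average of two or more experiments.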

P388 [2] = assay: Median survival time of the P388 cells implanted CDF1 male mice in vivo; format: functional, Mus musculus; in short: as §1
Calf thymus DNA [3] = assay: Apparent number of binding sites per base pairs in DNA; Not measurable; format: nucleic-acid assay; conditions: Bos taurus
In short: (§2)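 Calf thymus DNA; spectral titration; binding isotherms in 0.01 M phosphate buffer, pH 7.0, 20 °C; Kapp (per base pair) and Bapp (drug binding sites per base pair) taken from Scatchard plot.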

P388 [4] = assay: Concentration required for 50% inhibition of incorporation of labeled thymidine by p388 cells for synthesis of DNA (in vitro); e indicates values are high and variable; format: functional, cell-based; conditions: Mus musculus
P388 [5] = assay: Concentration required for 50% inhibition of incorporation of labeled uridine by P388 cells for the synthesis of RNA (in vitro); e indicates values are high and variable; format: functional, cell-based; conditions: Mus musculus
Calf thymus DNA [6] = assay: Apparent binding constant calf thymus DNA-drug complex; format: nucleic-acid assay; conditions: Bos taurus; in short: as §2
P388 [7] = assay: Percent of increased life span of P388 cells implanted CDF1 male mice; format: functional, Mus musculus; in short: as §1
P388 [8] = assay: Concentration required for 50% inhibition of incorporation of labeled thymidine by p388 cells for synthesis of DNA (in vitro); format: functional; conditions: Mus musculus, read-out: ED50 (the source's name)
P388 [9] = assay: Concentration required for 50% inhibition of incorporation of labeled uridine by P388 cells for the synthesis of RNA (in vitro); format: functional; conditions: Mus musculus, read-out: ED50 (the source's name)
Calf thymus DNA [10] = assay: Apparent binding constant against calf thymus DNA-drug complex; Not measurable; format: nucleic-acid assay; conditions: Bos taurus; in short: as §2

SMILES | IC50 (CCRF-CEM) [µg/mL] | Highest dose tested (P388 [1]) [mg/kg] | MST (P388 [2]) [days] | Bapp (Calf thymus DNA [3]) | ED50 (P388 [4]) | ED50 (P388 [5]) | K app (Calf thymus DNA [6]) [M⁻¹] | ILS (P388 [7]) [%] | EC50 (P388 [8]) [nM] | EC50 (P388 [9]) [nM] | K app (Calf thymus DNA [10])
CCCCCCCCCNc1c(C(=O)N[C@@H]2C(=O)N[C@H](C(C)C)C(=O)N3CCC[C@H]3C(=O)N(C)CC(=O)N(C)[C@@H](C(C)C)C(=O)O[C@@H]2C)c2nc3c(C(=O)N[C@@H]4C(=O)N[C@H](C(C)C)C(=O)N5CCC[C@H]5C(=O)N(C)CC(=O)N(C)[C@@H](C(C)C)C(=O)O[C@@H]4C)ccc(C)c3oc-2c(C)c1=O | 11 (≈ 7.96 µM) | 1.8 | 10 | – | – | – | – | – | – | – | –
Cc1c2oc3c(C)c(OCc4ccc([N+](=O)[O-])cc4)cc(C(=O)N[C@@H]4C(=O)N[C@H](C(C)C)C(=O)N5CCC[C@@H]5C(=O)N(C)CC(=O)N(C)[C@@H](C(C)C)C(=O)O[C@@H]4C)c3nc-2c(C(=O)N[C@H]2C(=O)N[C@@H](C(C)C)C(=O)N3CCC[C@H]3C(=O)N(C)CC(=O)N(C)[C@H](C(C)C)C(=O)O[C@H]2C)c(N)c1=O | – | – | – | Not measurable | High and variable values | High and variable values | 100000 | – | – | – | –
CCCCCCOc1cc(C(=O)N[C@@H]2C(=O)N[C@H](C(C)C)C(=O)N3CCC[C@H]3C(=O)N(C)CC(=O)N(C)[C@@H](C(C)C)C(=O)O[C@@H]2C)c2nc3c(C(=O)N[C@@H]4C(=O)N[C@H](C(C)C)C(=O)N5CCC[C@H]5C(=O)N(C)CC(=O)N(C)[C@@H](C(C)C)C(=O)O[C@@H]4C)c(N)c(=O)c(C)c-3oc2c1C | 2.5 (≈ 1.84 µM) | 0.9 | 13 | – | – | – | – | 24 | – | – | –
Cc1c2oc3c(C)ccc(C(=O)N[C@@H]4C(=O)N[C@H](C(C)C)C(=O)N5CCC[C@H]5C(=O)N(C)CC(=O)N(C)[C@@H](C(C)C)C(=O)O[C@@H]4C)c3nc-2c(C(=O)N[C@@H]2C(=O)N[C@H](C(C)C)C(=O)N3CCC[C@H]3C(=O)N(C)CC(=O)N(C)[C@@H](C(C)C)C(=O)O[C@@H]2C)c(NCCCCCN)c1=O | 0.85 (≈ 0.634 µM) | 1.8 | 18 | – | – | – | – | 64 | > 4600 | 460 | –
Cc1c2oc3c(C)ccc(C(=O)N[C@@H]4C(=O)N[C@H](C(C)C)C(=O)N5CCC[C@H]5C(=O)N(C)CC(=O)N(C)[C@@H](C(C)C)C(=O)O[C@@H]4C)c3nc-2c(C(=O)N[C@@H]2C(=O)N[C@H](C(C)C)C(=O)N3CCC[C@H]3C(=O)N(C)CC(=O)N(C)[C@@H](C(C)C)C(=O)O[C@@H]2C)c(NCCCCN)c1=O | 0.6 (≈ 0.452 µM) | 1.8 | 23 | – | – | – | – | 109 | 3300 | 346 | –
CCCCCCNc1c(C(=O)N[C@@H]2C(=O)N[C@H](C(C)C)C(=O)N3CCC[C@H]3C(=O)N(C)CC(=O)N(C)[C@@H](C(C)C)C(=O)O[C@@H]2C)c2nc3c(C(=O)N[C@@H]4C(=O)N[C@H](C(C)C)C(=O)N5CCC[C@H]5C(=O)N(C)CC(=O)N(C)[C@@H](C(C)C)C(=O)O[C@@H]4C)ccc(C)c3oc-2c(C)c1=O | 3 (≈ 2.24 µM) | 1.2 | 11 | – | – | – | – | 0 | – | – | –
CCCCCCCCCCCNc1c(C(=O)N[C@@H]2C(=O)N[C@H](C(C)C)C(=O)N3CCC[C@H]3C(=O)N(C)CC(=O)N(C)[C@@H](C(C)C)C(=O)O[C@@H]2C)c2nc3c(C(=O)N[C@@H]4C(=O)N[C@H](C(C)C)C(=O)N5CCC[C@H]5C(=O)N(C)CC(=O)N(C)[C@@H](C(C)C)C(=O)O[C@@H]4C)ccc(C)c3oc-2c(C)c1=O | > 15 | 1.15 | 10 | – | – | – | – | – | – | – | –
Cc1c2oc3c(C)c(OC(=O)C45CC6CC(CC(C6)C4)C5)cc(C(=O)N[C@@H]4C(=O)N[C@H](C(C)C)C(=O)N5CCC[C@@H]5C(=O)N(C)CC(=O)N(C)[C@@H](C(C)C)C(=O)O[C@@H]4C)c3nc-2c(C(=O)N[C@H]2C(=O)N[C@@H](C(C)C)C(=O)N3CCC[C@H]3C(=O)N(C)CC(=O)N(C)[C@H](C(C)C)C(=O)O[C@H]2C)c(N)c1=O | – | – | – | Not measurable | – | – | – | – | – | – | Not measurable
CCCCCNc1c(C(=O)N[C@@H]2C(=O)N[C@H](C(C)C)C(=O)N3CCC[C@H]3C(=O)N(C)CC(=O)N(C)[C@@H](C(C)C)C(=O)O[C@@H]2C)c2nc3c(C(=O)N[C@@H]4C(=O)N[C@H](C(C)C)C(=O)N5CCC[C@H]5C(=O)N(C)CC(=O)N(C)[C@@H](C(C)C)C(=O)O[C@@H]4C)ccc(C)c3oc-2c(C)c1=O | 1.6 (≈ 1.21 µM) | 1.15 | 13 | – | – | – | – | 18 | – | – | –
